Experimental data from paper PMC3144539 (British Journal of Pharmacology, 2011).

Assays:
[1] = tested on: 4-oxo-4-HPR formation in pooled mouse liver microsomes (MLM); experiment: Effect of CYP enzyme inhibitors on 4-oxo-4-HPR formation from 4-HPR in MLM; assay type: in vitro ADME; conditions: inhibitor 10 µM, 4-HPR 25 µM, 60 min
Outline: (§1)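 Pooled liver microsomes (0.5 mg protein·mL−1) were preincubated 20 min at 37°C, pH 7.4 phosphate buffer, with the NADPH-generating system and a CYP2C8, 2C9 or 3A4 inhibitor or no inhibitor. Then 25 µM substrate was added for 60 min at 37°C. Acetonitrile/internal-standard quench, centrifugation, and HPLC quantitation of 4-oxo product followed. Performed in triplicate.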

[2] = tested on: 4-oxo-4-HPR formation in pooled human liver microsomes (HLM); experiment: Effect of CYP enzyme inhibitors on 4-oxo-4-HPR formation from 4-HPR in HLM; assay type: in vitro ADME; conditions: inhibitor 10 µM, 4-HPR 25 µM, 60 min
Outline: as §1

CYP3A4 = conditions: inhibits other CYP isoforms at higher concentrations; ref Jia and Liu, 2007; cited from earlier work
[3] = paediatric phase I study, neuroblastoma patients; ref Villablanca et al., 2006; cited from earlier work
human CYP3A4 = human CYP3A4 (Homo sapiens, UniProt P08684); experiment: Formation of 4-oxo-4-HPR from 4-HPR in human CYP3A4 isoenzyme microsomes; assay type: in vitro ADME; conditions: 4-HPR 10 µM, NADPH generating system
[4] = Plasma levels in NOD/SCID mice given 4-HPR/LXS with or without ketoconazole; assay type: in vivo
Outline: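 NOD/SCID mice, 5–6 weeks old, were gavaged with 180 mg·kg−1 per day test compound (lipid-matrix powder slurried in water, two divided doses), alone or with ketoconazole. The dose-ranging arm was sampled 4 h after the ninth dose, the 25 mg·kg−1 arm 4 h after the fifth dose. Light-protected cardiac-puncture plasma was analysed by HPLC. Cohorts of three; mean ± SD.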

[5] = Plasma levels in nu/nu mice given 4-HPR/LXS with or without ketoconazole; assay type: in vivo, athymic nude (nu/nu) mice
Outline: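 Athymic nude mice, 5–6 weeks old, were gavaged with test compound in lipid-matrix powder slurried in sterile water, 180 mg·kg−1 per day in two divided doses, alone or with ketoconazole at increasing doses. Killed 4 h after the ninth dose. Plasma from isoflurane cardiac-puncture blood, collected in the dark, was analysed by HPLC. Three mice per condition; mean ± SD.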

human cancer cell lines = conditions: variety of human cancer cell lines in vitro; ref Delia et al., 1993; Mariotti et al., 1994; Kalemkerian et al., 1995; Oridate et al., 1996; O'Donnell et al., 2002; cited from earlier work
[6] = Plasma levels in neuroblastoma patients given 4-HPR/LXS oral powder; assay type: in vivo; conditions: human, 595 mg/m2 per day
Outline: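 Three relapsed/refractory neuroblastoma patients received oral lipid-matrix powder, 595 mg·m−2 per day given twice daily 12 h apart. On day 6 of cycle 1, venous blood was drawn just before the morning dose and every 2 h to 8 h. Samples went into foil-wrapped heparinized tubes, were centrifuged immediately, stored at −80°C and handled in the dark. Plasma was assayed by HPLC.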

[7] = beagle dogs, single 10 mg/kg dose of the capsules; ref Liu et al., 2007; cited from earlier work
[8] = 4-HPR and 4-MPR metabolism kinetics in pooled mouse liver microsomes; assay type: in vitro ADME; conditions: pH 7.4
Outline: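 Pooled mouse liver microsomes at 0.5 mg protein·mL−1 with NADPH-generating solutions in 0.1 M potassium phosphate, pH 7.4, preincubated 20 min at 37°C. Substrate added at a range of concentrations and shaken 60 min at 37°C. Stopped with ice-cold acetonitrile plus internal standard, centrifuged, and supernatant analysed by reverse-phase HPLC. Michaelis–Menten constants for product formation derived.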

human CYP3A4, sequence (P08684 whole entry): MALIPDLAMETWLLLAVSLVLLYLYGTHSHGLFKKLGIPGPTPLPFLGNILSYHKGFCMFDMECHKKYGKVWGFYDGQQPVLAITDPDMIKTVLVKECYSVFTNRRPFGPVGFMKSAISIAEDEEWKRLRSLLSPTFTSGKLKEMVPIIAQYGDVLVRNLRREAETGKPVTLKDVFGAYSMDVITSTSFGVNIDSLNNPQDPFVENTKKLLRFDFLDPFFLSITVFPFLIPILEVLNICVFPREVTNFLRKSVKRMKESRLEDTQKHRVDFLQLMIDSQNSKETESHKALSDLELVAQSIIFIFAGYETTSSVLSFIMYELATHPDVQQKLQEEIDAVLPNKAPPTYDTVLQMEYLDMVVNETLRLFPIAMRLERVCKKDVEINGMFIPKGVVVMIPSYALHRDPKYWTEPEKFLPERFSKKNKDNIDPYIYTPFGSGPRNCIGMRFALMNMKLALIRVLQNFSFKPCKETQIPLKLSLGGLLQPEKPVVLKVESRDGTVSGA

| SMILES | Reduction of 4-oxo-4-HPR formation from 4-HPR alone [1] | Reduction of 4-oxo-4-HPR formation from 4-HPR alone [2] | Concentrations at which specific for CYP3A4 (CYP3A4) | Maximum tolerated dose [3] | 4-oxo-4-HPR concentrations formed from 4-HPR (human CYP3A4) | Increase of plasma level over control (4-HPR without ketoconazole) ([4]; + ketoconazole 18.75 mg/kg, P < 0.01) | Increase of plasma level over control (4-HPR without ketoconazole) ([4]; + ketoconazole 25 mg/kg, 4 h after fifth dose, Fig 4C) | concentration at 4 h ([5]; athymic nude (nu/nu), mouse, plasma, oral, 180 mg/kg per day) | Increase of plasma level over control (4-HPR without ketoconazole) ([5]; nu/nu mice, + ketoconazole 75 mg/kg, P < 0.01) | Concentrations exhibiting cytotoxic activity (human cancer cell lines) | concentration at 0 h [6] | concentration at 2 h [6] | concentration at 4 h [6] | concentration at 6 h [6] | concentration at 8 h [6] | Oral bioavailability [7] | Km at 60 min [8] |
| --- | --- | --- | --- | --- | --- | --- | --- | --- | --- | --- | --- | --- | --- | --- | --- | --- | --- |
| OC(Cn1cncn1)(Cn1cncn1)c1ccc(F)cc1F [fluconazole] | 40.9% | – | – | – | – | – | – | – | – | – | – | – | – | – | – | – | – |
| CC(=O)N1CCN(c2ccc(OCC3COC(Cn4ccnc4)(c4ccc(Cl)cc4Cl)O3)cc2)CC1 (stereo not drawn) [ketoconazole] | 96.5% | 33.7% | up to 1 µM | – | – | – | – | – | – | – | – | – | – | – | – | – | – |
| CC1=C(/C=C/C(C)=C/C=C/C(C)=C/C(=O)Nc2ccc(O)cc2)C(C)(C)CCC1 [4-HPR, N-(4-hydroxyphenyl)retinamide] | – | – | – | 2450 mg·m^−2 per day | increased in a time-dependent manner | 3.4 fold | twofold | 14.5 µM | 2.2 fold | 1 to 10 µM | 7.04 ± 4.75 µM | 9.69 ± 7.3 µM | 12.8 µM | 13.1 ± 8.5 µM | 8.55 ± 6.42 µM | approximately 16% | 25.8 µM |
